The target in test [1] is Muscarinic acetylcholine receptor M3 (Cavia porcellus) (UniProt Q8VH26). Kind of test: (§1) Antagonist activity at muscarinic receptor M3 assessed as contraction of guinea pig ileum. It counts as functional, tissue-based. The settings on record: filed as antagonist. The method in brief:
(§2)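 Isolated guinea pig tissue preparations (stimulated left atria, ileum, lung strips), run in vitro by a previously described protocol, with the ileum method slightly modified. Agonist dose–response curves were recorded before and after one or two antagonist concentrations. pKb = log(DR−1) − log[B], where DR is the ratio of agonist ED50 after/before antagonist. Some cases were expressed as pA2 from Schild plots constrained to slope −1.0.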

The test system of test [2] is Muscarinic acetylcholine receptor M2 (Cavia porcellus). Kind of test: Antagonist activity at muscarinic receptor M2 assessed as contraction of electrically-stimulated guinea pig left atria. The settings on record: filed as antagonist.
In test [3] the target is T1, Muscarinic acetylcholine receptor M5 (Homo sapiens, UniProt P08912).
T1 sequence (P08912 whole entry): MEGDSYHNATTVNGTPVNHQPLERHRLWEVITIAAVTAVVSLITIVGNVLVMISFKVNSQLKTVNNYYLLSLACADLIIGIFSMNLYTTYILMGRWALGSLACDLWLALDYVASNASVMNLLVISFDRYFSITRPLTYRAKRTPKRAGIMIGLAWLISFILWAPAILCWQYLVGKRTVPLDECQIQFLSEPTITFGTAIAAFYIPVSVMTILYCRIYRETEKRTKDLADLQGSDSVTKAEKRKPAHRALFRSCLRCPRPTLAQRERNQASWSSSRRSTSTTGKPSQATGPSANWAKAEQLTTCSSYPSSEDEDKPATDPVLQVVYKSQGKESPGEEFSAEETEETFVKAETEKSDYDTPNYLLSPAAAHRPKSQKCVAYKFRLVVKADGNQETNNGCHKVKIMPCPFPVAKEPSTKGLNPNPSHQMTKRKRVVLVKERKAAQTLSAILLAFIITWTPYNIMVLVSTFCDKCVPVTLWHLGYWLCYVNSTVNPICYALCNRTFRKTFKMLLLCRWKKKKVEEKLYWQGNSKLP
Kind of test: Binding affinity to human cloned muscarinic receptor M5 expressed in CHO cells. It counts as cell-based. The method in brief: (§3)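 Equilibrium radioligand binding on CHO cells expressing the cloned human muscarinic subtype. Affinity is reported as pKi.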

The target of test [4] is T2, Muscarinic acetylcholine receptor M1 (Homo sapiens, UniProt P11229).
T2 sequence (P11229 whole entry): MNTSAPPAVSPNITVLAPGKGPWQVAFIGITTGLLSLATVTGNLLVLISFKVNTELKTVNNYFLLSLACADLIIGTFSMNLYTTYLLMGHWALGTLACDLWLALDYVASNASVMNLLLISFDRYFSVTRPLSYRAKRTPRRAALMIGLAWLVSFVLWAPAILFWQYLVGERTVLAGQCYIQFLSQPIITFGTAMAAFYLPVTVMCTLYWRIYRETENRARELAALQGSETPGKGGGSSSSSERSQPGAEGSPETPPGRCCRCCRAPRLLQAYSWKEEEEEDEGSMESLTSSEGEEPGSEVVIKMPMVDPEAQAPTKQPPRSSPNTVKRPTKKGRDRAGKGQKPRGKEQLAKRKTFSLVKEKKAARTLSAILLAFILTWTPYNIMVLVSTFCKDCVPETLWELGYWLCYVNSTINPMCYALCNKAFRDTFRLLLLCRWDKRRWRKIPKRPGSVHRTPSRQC
The test is described as follows: Binding affinity to human cloned muscarinic receptor M1 expressed in CHO cells. The test is classed as cell-based.

The target of test [5] is T3, Muscarinic acetylcholine receptor M2 (Homo sapiens, UniProt P08172).
T3 sequence (P08172 whole entry): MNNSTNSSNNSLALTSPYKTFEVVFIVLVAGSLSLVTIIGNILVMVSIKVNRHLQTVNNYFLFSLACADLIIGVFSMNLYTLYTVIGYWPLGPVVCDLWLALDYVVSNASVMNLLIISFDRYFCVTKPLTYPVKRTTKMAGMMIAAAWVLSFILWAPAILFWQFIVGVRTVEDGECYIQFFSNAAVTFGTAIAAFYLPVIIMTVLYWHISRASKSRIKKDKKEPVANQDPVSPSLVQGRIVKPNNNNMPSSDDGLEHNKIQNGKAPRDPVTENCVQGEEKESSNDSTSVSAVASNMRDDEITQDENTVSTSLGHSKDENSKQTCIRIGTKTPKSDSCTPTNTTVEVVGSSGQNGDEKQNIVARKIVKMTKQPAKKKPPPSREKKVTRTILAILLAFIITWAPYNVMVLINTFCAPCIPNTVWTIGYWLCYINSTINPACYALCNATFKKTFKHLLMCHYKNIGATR
Kind of test: Binding affinity to human cloned muscarinic receptor M2 expressed in CHO cells. The test is classed as cell-based. The method in brief: as §3

Test [6] concerns the target Muscarinic acetylcholine receptor M3 (Homo sapiens, UniProt P20309). The test is described as follows: Binding affinity to human cloned muscarinic receptor M3 expressed in CHO cells. The test is classed as cell-based.
Test [7] deals with Muscarinic acetylcholine receptor M4, putative (Cavia porcellus). The test is described as follows: Antagonist activity at putative muscarinic receptor M4 assessed as contraction of electrically-stimulated guinea pig lung strips. The settings on record: filed as antagonist.
In test [8] the target is T4, Muscarinic acetylcholine receptor M4 (Homo sapiens, UniProt P08173).
T4 sequence (P08173 whole entry): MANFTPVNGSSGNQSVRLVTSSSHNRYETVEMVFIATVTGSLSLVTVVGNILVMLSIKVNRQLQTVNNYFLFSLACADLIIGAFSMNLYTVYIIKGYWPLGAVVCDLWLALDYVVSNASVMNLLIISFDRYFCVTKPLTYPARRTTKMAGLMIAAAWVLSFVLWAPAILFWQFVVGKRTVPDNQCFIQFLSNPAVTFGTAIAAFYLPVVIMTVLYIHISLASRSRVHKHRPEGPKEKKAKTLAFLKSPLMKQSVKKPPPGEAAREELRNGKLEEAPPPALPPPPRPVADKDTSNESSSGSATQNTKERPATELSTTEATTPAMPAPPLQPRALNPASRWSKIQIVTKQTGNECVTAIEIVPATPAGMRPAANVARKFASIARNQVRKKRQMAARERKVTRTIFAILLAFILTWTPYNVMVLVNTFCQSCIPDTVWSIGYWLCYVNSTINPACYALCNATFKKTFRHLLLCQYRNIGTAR
The test is described as follows: Binding affinity to human cloned muscarinic receptor M4 expressed in CHO cells. It counts as cell-based.

Test [9] has as its system Muscarinic acetylcholine receptor M1, putative (Oryctolagus cuniculus). Conditions: Vas deferens, filed as antagonist.
Test [10] has as its target Muscarinic acetylcholine receptor M3 (Cavia porcellus, UniProt Q8VH26). The test is described as §1. The test is classed as functional, tissue-based. The settings on record: read-out: pA2 (converted). In outline:
as §2

Sequence of Muscarinic acetylcholine receptor M3 (Cavia porcellus) (Q8VH26 1-587): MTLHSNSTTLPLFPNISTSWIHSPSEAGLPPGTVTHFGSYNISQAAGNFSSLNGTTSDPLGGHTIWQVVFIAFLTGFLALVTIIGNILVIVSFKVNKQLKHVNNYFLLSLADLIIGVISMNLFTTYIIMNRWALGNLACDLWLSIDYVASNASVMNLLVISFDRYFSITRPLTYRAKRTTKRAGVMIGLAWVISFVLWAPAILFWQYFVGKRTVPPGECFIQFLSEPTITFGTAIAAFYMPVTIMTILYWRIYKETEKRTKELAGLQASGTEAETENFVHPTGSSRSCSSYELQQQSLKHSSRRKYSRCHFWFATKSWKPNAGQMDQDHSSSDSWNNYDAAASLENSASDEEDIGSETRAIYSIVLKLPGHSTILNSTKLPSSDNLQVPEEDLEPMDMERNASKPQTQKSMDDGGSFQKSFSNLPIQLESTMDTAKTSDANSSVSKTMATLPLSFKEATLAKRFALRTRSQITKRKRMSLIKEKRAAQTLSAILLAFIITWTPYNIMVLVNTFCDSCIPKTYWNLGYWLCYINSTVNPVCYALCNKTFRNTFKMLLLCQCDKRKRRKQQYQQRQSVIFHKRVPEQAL
Sequence of Muscarinic acetylcholine receptor M3 (Cavia porcellus, UniProt Q8VH26) (Q8VH26 whole entry): as the sequence (Q8VH26 1-587) above
Sequence of Muscarinic acetylcholine receptor M3 (Homo sapiens, UniProt P20309) (P20309 whole entry): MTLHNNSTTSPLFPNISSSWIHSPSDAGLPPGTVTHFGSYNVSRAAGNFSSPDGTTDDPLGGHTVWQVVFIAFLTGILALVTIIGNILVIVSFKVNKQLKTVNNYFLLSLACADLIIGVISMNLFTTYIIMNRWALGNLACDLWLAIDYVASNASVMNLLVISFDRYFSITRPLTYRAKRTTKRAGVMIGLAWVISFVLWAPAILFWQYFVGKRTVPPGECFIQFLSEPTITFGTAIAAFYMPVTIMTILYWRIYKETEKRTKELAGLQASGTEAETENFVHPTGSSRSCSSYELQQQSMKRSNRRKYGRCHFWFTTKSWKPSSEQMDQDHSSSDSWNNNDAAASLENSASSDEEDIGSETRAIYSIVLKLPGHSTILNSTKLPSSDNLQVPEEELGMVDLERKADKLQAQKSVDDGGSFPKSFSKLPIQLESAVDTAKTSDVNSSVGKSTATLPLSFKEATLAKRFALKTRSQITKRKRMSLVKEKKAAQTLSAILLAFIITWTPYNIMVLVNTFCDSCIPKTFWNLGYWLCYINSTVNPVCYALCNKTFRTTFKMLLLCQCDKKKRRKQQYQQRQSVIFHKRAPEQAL

Consider `C[N+](C)(C)C[C@@H]1CS[C@@](c2ccccc2)(C2CCCCC2)O1`, for which the pKb (usually the Kb on a negative log10 scale, so that one unit is a factor of ten) in test [1] is 8.79; in test [2] it was 8.47; in test [7], 6.24; in test [9], 8.81. In addition, the Ki (usually the equilibrium dissociation constant of an inhibitor or competing ligand from its target) in test [3] is listed as 2.82 nM (antagonist); in [4], 1.1 nM (antagonist); in test [5], 7.59 nM (antagonist); in [6], 1.78 nM (antagonist); in test [8], 6.17 nM (antagonist).

For `C[N+]1(C)[C@@H]2C[C@@H](OC(=O)[C@H](CO)c3ccccc3)C[C@H]1[C@@H]1O[C@@H]12` [METHSCOPOLAMINE], in [10], the Kb is reported as 0.617 nM (antagonist).
